Laboratory results published in ChEMBL document CHEMBL1130252, “5-HT1B receptor antagonist properties of novel arylpiperazide derivatives of 1-naphthylpiperazine” (J Med Chem, 1997).

Assays:
[1] = biological target: T1, 5-hydroxytryptamine receptor 1A (Homo sapiens, UniProt P08908); experiment: Receptor binding affinity for cloned human 5-hydroxytryptamine 1A receptor in HeLa cells; format: cell-based
T1 sequence (P08908 whole entry): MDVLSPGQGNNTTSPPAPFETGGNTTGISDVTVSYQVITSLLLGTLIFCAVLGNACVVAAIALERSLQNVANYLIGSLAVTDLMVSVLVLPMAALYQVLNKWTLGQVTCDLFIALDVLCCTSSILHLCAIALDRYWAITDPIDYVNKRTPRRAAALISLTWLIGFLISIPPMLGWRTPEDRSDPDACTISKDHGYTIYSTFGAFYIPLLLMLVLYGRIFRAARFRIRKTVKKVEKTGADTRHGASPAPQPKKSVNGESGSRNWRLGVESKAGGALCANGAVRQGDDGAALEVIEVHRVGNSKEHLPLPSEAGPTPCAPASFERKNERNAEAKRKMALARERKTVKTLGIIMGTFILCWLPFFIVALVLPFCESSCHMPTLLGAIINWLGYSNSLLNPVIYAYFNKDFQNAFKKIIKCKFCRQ

[2] = biological target: 5-hydroxytryptamine receptor 1D (Homo sapiens, UniProt P28221); experiment: Receptor binding affinity for cloned human 5-hydroxytryptamine 1D receptor in Cos-7 cells; format: cell-based
[3] = biological target: T2, 5-hydroxytryptamine receptor 1B (Homo sapiens, UniProt P28222); experiment: Agonist activity at 5-hydroxytryptamine 1B receptor by measuring the inhibition of forskolin-stimulated cAMP formation; format: functional
Summary of the method: (§1)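 Human 5-HT1B receptors expressed in CHO-K1 cells. Agonist response read as inhibition of forskolin-stimulated cAMP formation. EC50 determined, and Emax expressed as a percentage of the maximal inhibition produced by 1 µM 5-HT. Values are the mean of two or three experiments, each run in duplicate, with individual values typically within ±10-20% of the mean.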

[4] = biological target: T2, 5-hydroxytryptamine receptor 1B; experiment: Antagonism tested at 1 uM against the agonist-induced inhibitory effect of 10 nM 5-carbamoyltryptamine(5-CT); format: functional
Summary of the method: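 Run in the same forskolin-stimulated cAMP system, with h5-HT1B receptors expressed in CHO-K1 cells. The compound at 1 µM was tested against the inhibition of cAMP formation produced by 10 nM 5-CT. Values are the mean of two or three experiments, each in duplicate.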

[5] = biological target: T2, 5-hydroxytryptamine receptor 1B; experiment: Receptor binding affinity for cloned human 5-hydroxytryptamine 1B receptor in Cos-7 cells; format: cell-based
[6] = biological target: T2, 5-hydroxytryptamine receptor 1B; experiment: Percentage Maximal inhibition obtained with 1 uM 5-HT against 5-hydroxytryptamine 1B receptor; summary of the method: as §1
[7] = biological target: T2, 5-hydroxytryptamine receptor 1B; conditions: 1 uM

T2 sequence (P28222 whole entry): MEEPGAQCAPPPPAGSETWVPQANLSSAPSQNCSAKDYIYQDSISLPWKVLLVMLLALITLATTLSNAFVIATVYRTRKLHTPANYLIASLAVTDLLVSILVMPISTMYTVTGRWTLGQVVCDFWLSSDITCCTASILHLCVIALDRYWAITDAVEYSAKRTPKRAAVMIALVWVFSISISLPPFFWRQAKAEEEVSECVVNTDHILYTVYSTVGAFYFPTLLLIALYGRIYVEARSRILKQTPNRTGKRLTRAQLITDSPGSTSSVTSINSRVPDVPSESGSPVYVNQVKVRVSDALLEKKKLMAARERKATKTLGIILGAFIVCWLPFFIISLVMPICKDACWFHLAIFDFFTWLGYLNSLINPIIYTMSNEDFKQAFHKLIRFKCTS
Sequence of 5-hydroxytryptamine receptor 1D (P28221 whole entry): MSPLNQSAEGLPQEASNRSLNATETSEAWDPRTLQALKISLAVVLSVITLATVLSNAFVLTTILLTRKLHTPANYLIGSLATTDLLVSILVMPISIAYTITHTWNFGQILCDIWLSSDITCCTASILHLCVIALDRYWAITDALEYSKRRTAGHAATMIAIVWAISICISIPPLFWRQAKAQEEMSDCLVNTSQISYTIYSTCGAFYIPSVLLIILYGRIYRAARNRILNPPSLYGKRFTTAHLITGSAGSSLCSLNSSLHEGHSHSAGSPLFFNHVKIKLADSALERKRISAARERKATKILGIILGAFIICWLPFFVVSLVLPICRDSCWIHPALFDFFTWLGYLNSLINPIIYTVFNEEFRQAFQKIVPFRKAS

SMILES | Ki [1] [nM] | Ki [2] [nM] | EC50 [3] [nM] | Antagonism [4] [%] | Ki [5] [nM] | Emax [6] [%] | Antagonism [7] [%]
CN1CCN(c2cccc3ccc(OCC(=O)N4CCN(c5cccc6c5OCCO6)CC4)cc23)CC1 | 14.1 | 0.45 | 25 | 45 | 0.43 | 58 | –
c1ccc2c(N3CCNCC3)cccc2c1 | 9.2 | 6.2 | > 1000 | 96 | 10.1 | < 10 | –
COc1ccc2ccc(N3CCNCC3)cc2c1 | 2.8 | 0.7 | > 1000 | 95 | 2 | < 10 | –
Cc1ccccc1N1CCN(C(=O)COc2ccc3cccc(N4CCN(C)CC4)c3c2)CC1 | – | 0.69 | > 1000 | – | 0.3 | < 10 | 80
COc1cccc(N2CCN(C(=O)COc3ccc4cccc(N5CCN(C)CC5)c4c3)CC2)c1OC | 13.4 | 0.62 | 30 | 47 | 0.44 | 69 | –
Cc1ccccc1CN1CCN(C(=O)COc2ccc3cccc(N4CCN(C)CC4)c3c2)CC1 | 22.7 | 0.55 | > 1000 | 87 | 0.2 | < 10 | –
Cc1cc(C)c(N2CCN(C(=O)COc3ccc4cccc(N5CCN(C)CC5)c4c3)CC2)c(C)c1 | 117 | 1.9 | 25 | 46 | 1.4 | 26 | –
CN1CCN(c2cccc3ccc(OCC(=O)N4CCN(c5ccccc5C#N)CC4)cc23)CC1 | 12.3 | 0.51 | 28 | 56 | 0.38 | 48 | –
CN1CCN(c2cccc3ccc(OCC(=O)N4CCN(c5cccc6ccccc56)CC4)cc23)CC1 | 114 | 0.88 | > 1000 | 57 | 0.43 | < 10 | –
